≈ marks a conversion by molar mass, not a printed value.
Key:
[1] = Immunosuppressive activity in BALB/c mouse splenic B lymphocytes assessed as inhibition of LPS-induced cell proliferation after 72 hrs by MTT assay; type: functional, cell-based
In short: (§1)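 Splenocytes from three male BALB/c mice (7-11 weeks) at 8.0 × 10^6 cells/mL in FBS/RPMI, stimulated with LPS (B cells) or Con A (T cells) at 70% of the optimum dose from a dose-response curve. Samples were dissolved in 1.0% EtOH/medium and incubated 72 h at 37 °C in 5% CO2. MTT (5.0 mg/mL stock) was added for 4 h, formazan extracted into DMSO, and A570/630 read. Proliferation was expressed as % of no-sample control, in triplicate. IC50 came from a 7-concentration curve.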

[2] = Immunosuppressive activity in BALB/c mouse splenic T lymphocytes assessed as inhibition of Con A-induced cell proliferation after 72 hrs by MTT assay; type: functional, cell-based; in short: as §1

| SMILES | IC50 [1] [ng/mL] | IC50 [2] [ng/mL] |
| --- | --- | --- |
| Cn1cnc([N+](=O)[O-])c1Sc1ncnc2[nH]cnc12 [AZATHIOPRINE] | 2700 (≈ 9740 nM) | 2700 (≈ 9740 nM) |
| CN1C(=O)[C@]2(Cc3cn([C@]45C[C@@]67SS[C@@](CO)(C(=O)N6[C@H]4Nc4ccccc45)N(C)C7=O)c4ccccc34)SS[C@@]1(CO)C(=O)N2C [CHETOMIN] | 90 (≈ 127 nM) | 170 (≈ 239 nM) |
| CN1C(=O)[C@]2(Cc3cn([C@]45C[C@@]67SSS[C@@](CO)(C(=O)N6[C@H]4Nc4ccccc45)N(C)C7=O)c4ccccc34)SS[C@@]1(CO)C(=O)N2C [CHETOSEMINUDIN A] | 130 (≈ 175 nM) | 180 (≈ 242 nM) |
| CS[C@]1(Cc2c[nH]c3ccccc23)NC(=O)[C@](CO)(SC)N(C)C1=O [CHETOSEMINUDIN B] | – | 24000 (≈ 63200 nM) |
| CS[C@]1(CO)NC(=O)[C@](Cc2c[nH]c3ccccc23)(SC)NC1=O [CHETOSEMINUDIN C] | – | > 50000 |
| C=CC[C@@H]1/C=C(\C)C[C@H](C)C[C@H](OC)[C@H]2O[C@@](O)(C(=O)C(=O)N3CCCC[C@H]3C(=O)O[C@H](/C(C)=C/[C@@H]3CC[C@@H](O)[C@H](OC)C3)[C@H](C)[C@@H](O)CC1=O)[C@H](C)C[C@@H]2OC [TACROLIMUS ANHYDROUS] | 1.6 (≈ 1.99 nM) | 0.015 (≈ 0.0187 nM) |

Reference: ChEMBL document CHEMBL1146466, “Immunomodulatory constituents from an Ascomycete, Chaetomium seminudum” (J Nat Prod, 2004)
